Data reported in ChEMBL document CHEMBL1139054, “Indanylacetic acid derivatives carrying aryl-pyridyl and aryl-pyrimidinyl tail groups--new classes of PPAR gamma/delta and PPAR alpha/gamma/delta agonists” (Bioorg Med Chem Lett, 2007).
Active and inactive are the calls of the source. The rule behind the calls is not given here.

How the values were obtained:
[1] = target: T1, Peroxisome proliferator-activated receptor alpha (Homo sapiens, UniProt Q07869); assay: Agonist activity at human PPARalpha by FRET assay; assay type: functional
T1 sequence (Q07869 whole entry): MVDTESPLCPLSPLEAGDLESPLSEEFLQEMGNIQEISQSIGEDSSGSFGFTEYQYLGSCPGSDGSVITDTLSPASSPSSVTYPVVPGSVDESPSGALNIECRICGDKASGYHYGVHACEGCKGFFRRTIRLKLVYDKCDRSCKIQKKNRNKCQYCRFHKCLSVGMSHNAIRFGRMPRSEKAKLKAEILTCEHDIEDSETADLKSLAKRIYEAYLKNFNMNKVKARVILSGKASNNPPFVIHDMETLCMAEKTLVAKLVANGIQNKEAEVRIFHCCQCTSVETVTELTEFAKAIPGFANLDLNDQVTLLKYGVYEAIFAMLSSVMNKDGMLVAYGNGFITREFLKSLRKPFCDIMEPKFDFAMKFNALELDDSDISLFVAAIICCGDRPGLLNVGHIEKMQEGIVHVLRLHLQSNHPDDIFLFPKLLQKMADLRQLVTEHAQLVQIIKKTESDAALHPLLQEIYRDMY
Outline: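 Human PPARα ligand-binding domain (GST-tagged) incubated with compound, europium-labeled anti-GST antibody, biotinylated coactivator-binding peptide and streptavidin-APC. FRET read at excitation 340 nm, emission 615 and […]. Means of at least two experiments.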

[2] = target: T2, Peroxisome proliferator-activated receptor gamma (Mus musculus, UniProt P37238); assay: Agonist activity at PPARgamma in mouse 3T3-L1 cells by IRBA; assay type: functional, cell-based
T2 sequence (P37238 whole entry): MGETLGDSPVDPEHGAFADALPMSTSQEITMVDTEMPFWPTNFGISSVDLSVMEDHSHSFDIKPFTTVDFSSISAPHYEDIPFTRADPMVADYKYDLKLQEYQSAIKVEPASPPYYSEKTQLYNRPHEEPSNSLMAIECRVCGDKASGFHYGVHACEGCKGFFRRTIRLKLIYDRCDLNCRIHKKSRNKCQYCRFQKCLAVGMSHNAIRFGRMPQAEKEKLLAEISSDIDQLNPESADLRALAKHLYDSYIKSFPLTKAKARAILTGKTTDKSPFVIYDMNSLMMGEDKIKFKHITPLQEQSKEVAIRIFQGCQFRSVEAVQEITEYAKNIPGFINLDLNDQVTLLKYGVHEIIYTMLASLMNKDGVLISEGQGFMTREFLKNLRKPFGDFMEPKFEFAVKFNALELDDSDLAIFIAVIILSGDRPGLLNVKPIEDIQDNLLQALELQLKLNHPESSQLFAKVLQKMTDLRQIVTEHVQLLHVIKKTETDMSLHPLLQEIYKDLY

[3] = target: T3, Peroxisome proliferator-activated receptor delta (Homo sapiens, UniProt Q03181); assay: Agonist activity at human PPARdelta by FRET assay; assay type: functional
T3 sequence (Q03181 whole entry): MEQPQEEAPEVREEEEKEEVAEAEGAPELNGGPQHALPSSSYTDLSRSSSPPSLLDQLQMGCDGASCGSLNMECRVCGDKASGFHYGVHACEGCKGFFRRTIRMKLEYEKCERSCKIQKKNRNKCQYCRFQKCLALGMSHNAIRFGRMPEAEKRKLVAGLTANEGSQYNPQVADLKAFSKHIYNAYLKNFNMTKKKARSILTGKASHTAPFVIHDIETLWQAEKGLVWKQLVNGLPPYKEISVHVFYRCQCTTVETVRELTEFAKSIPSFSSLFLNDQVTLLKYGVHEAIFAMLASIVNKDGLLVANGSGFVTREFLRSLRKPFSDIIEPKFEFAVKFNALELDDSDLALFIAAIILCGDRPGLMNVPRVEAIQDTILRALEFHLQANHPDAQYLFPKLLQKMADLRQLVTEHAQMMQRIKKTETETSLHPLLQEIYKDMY

[4] = target: T4, Peroxisome proliferator-activated receptor alpha (Mus musculus, UniProt P23204); assay: Activity at mouse PPARalpha expressed in CV1 cells by GAL4 transactivation assay; assay type: cell-based, CV-1
T4 sequence (P23204 whole entry): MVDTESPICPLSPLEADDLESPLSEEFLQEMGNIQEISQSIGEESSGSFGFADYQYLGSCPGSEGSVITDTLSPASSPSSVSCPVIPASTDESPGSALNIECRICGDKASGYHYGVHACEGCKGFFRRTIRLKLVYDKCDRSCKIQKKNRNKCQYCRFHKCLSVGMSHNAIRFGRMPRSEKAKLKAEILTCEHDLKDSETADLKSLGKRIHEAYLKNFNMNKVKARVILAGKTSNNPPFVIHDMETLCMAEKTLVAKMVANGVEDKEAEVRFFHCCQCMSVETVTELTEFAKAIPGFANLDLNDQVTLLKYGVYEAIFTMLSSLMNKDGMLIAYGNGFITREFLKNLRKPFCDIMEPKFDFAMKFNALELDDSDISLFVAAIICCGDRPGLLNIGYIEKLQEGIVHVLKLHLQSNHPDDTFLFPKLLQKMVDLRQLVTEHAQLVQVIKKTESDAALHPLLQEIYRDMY
Outline: (§1)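 GAL4 transactivation in CV-1 cells (2.8 × 10⁴ per well, grown overnight in 10% FBS medium). Cells transiently transfected (Lipofectamine/Plus) with Gal4/PPAR-LBD fusion, UAS/firefly luciferase and Renilla luciferase plasmids. After overnight culture in charcoal/dextran-treated 10% FBS medium, compound added for 24 h. Dual luciferase read-out; EC50 from dose–response curve; means of at least two experiments.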

[5] = target: T3, Peroxisome proliferator-activated receptor delta; assay: Activity at human PPARdelta expressed in CV1 cells by GAL4 transactivation assay; assay type: cell-based, CV-1; outline: as §1
[6] = target: T1, Peroxisome proliferator-activated receptor alpha; assay: Activity at human PPARalpha expressed in CV1 cells by GAL4 transactivation assay; assay type: cell-based, CV-1; outline: as §1
[7] = target: T5, Peroxisome proliferator-activated receptor delta (Mus musculus, UniProt P35396); assay: Activity at mouse PPARdelta expressed in CV1 cells by GAL4 transactivation assay; assay type: cell-based, CV-1; outline: as §1
T5 sequence (P35396 whole entry): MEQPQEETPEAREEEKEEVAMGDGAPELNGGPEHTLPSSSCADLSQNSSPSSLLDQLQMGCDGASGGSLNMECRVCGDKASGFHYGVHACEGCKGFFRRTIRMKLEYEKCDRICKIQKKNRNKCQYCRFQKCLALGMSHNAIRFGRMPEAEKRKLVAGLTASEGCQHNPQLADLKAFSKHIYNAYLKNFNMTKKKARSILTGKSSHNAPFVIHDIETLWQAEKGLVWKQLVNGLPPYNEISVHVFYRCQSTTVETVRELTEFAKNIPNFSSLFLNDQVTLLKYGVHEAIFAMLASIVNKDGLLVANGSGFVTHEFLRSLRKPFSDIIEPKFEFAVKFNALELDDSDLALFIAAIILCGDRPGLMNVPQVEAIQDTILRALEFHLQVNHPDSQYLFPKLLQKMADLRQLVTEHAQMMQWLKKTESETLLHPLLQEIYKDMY

Mus musculus [8] = assay: Reduction of plasma glucose level in db/db mouse at 10 mg/kg, po after 7 days; assay type: functional, organism-based; parameters: dose 10 mg/kg
Outline: (§2)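 Female db/db mice grouped by equal mean plasma glucose, then given compound orally once daily for 7 days in 0.5% methylcellulose in water; fed ad libitum. Plasma glucose measured about 24 h after the last dose. Percent change from drug = ((Tf/Ti)/(Vf/Vi) − 1) × 100, correcting for vehicle-group change.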

Mus musculus [9] = assay: Reduction of triglycerides level in hApoA1 mouse at 30 mg/kg, po after 10 days; parameters: scale not given: the % may be the effect or the level left
Rattus norvegicus [10] = assay: AUC in rat at 3 mg/kg, po; assay type: ADME, organism-based, Plasma; parameters: dose 3 mg/kg, route oral; details: in vivo
Mus musculus [11] = assay: Increase in HDL-cholesterol level in hApoA1 mouse at 30 mg/kg, po after 10 days
Rattus norvegicus [12] = assay: Reduction of glucose level in Zucker fa/fa rat at 10 mg/kg after 10 days; assay type: functional, organism-based; parameters: dose 10 mg/kg
[13] = Half life in rat at 3 mg/kg, po; assay type: ADME, organism-based; parameters: dose 3 mg/kg, route oral; details: in vivo
[14] = Cmax in rat at 3 mg/kg, po and 3 mg/kg, iv; assay type: ADME, organism-based; details: in vivo
Mus musculus [15] = assay: Reduction of plasma glucose level in orally dosed db/db mouse after 7 days; assay type: functional; details: po, 168 h; outline: as §2
[16] = Bioavailability in rat at 3 mg/kg, po; assay type: ADME, organism-based; details: in vivo

EC50 [1] [nM] | EC50 [2] [nM] | EC50 [3] [nM] | SMILES | also measured
6550 | 237 | 83 | CC(=O)c1ccc(-c2ncc(C)c(N(C)CCCOc3ccc4c(c3)CC[C@H]4CC(=O)O)n2)cc1 | 
1150 | 780 | 9 | Cc1ccc(-c2ncc(C)c(N(C)CCCOc3ccc4c(c3)CC[C@H]4CC(=O)O)n2)cc1 | 
6610 | 678 | 24 | Cc1cnc(-c2ccccc2)nc1N(C)CCCOc1ccc2c(c1)CC[C@H]2CC(=O)O | 
6780 | 511 | 5 | Cc1nc(-c2ccc(OCCCOc3ccc4c(c3)CC[C@H]4CC(=O)O)nc2)sc1C | 
1390 | 7010 | 12 | COc1ccc(-c2ncc(C)c(N(C)CCCOc3ccc4c(c3)CC[C@H]4CC(=O)O)n2)cc1 | 
200 | 145 | 10 | CCc1ccc(-c2ncc(C)c(N(C)CCCOc3ccc4c(c3)CC[C@H]4CC(=O)O)n2)cc1 | IC50 [4]: 670 nM; IC50 [5]: 30 nM; IC50 [6]: 175 nM; IC50 [7]: 370 nM
425 | 360 | 16 | CCc1ccc(-c2ncc(F)c(N(C)CCCOc3ccc4c(c3)CC[C@H]4CC(=O)O)n2)cc1 | 
1130 | 2800 | 7 | Cc1cnc(-c2ccc(Cl)cc2)nc1N(C)CCCOc1ccc2c(c1)CC[C@H]2CC(=O)O | 
421 | 264 | 3 | CCc1csc(-c2ccc(OCCCOc3ccc4c(c3)CC[C@H]4CC(=O)O)nc2)n1 | 
3540 | 6930 | 7 | CCOc1cccc(-c2ncc(C)c(N(C)CCCOc3ccc4c(c3)CC[C@H]4CC(=O)O)n2)c1 | 
641 | 156 | 28 | Cc1cnc(-c2ccc(C(C)(C)C)cc2)nc1N(C)CCCOc1ccc2c(c1)CC[C@H]2CC(=O)O | 
920 | 600 | 11 | CCc1ccc(-c2nc(C)cc(N(C)CCCOc3ccc4c(c3)CC[C@H]4CC(=O)O)n2)cc1 | 
2120 | 860 | 7 | Cc1cnc(-c2ccc(F)cc2)nc1N(C)CCCOc1ccc2c(c1)CC[C@H]2CC(=O)O | 
3090 | 161 | 58 | CCOc1ccc(-c2ncc(C)c(N(C)CCCOc3ccc4c(c3)CC[C@H]4CC(=O)O)n2)cc1 | 
565 | 800 | 25 | CCc1ccc(-c2nccc(N(C)CCCOc3ccc4c(c3)CC[C@H]4CC(=O)O)n2)cc1 | 
2370 | 582 | 23 | Cc1cnc(-c2cccc(Cl)c2)nc1N(C)CCCOc1ccc2c(c1)CC[C@H]2CC(=O)O | 
4390 | 670 | 41 | Cc1cccc(-c2ncc(C)c(N(C)CCCOc3ccc4c(c3)CC[C@H]4CC(=O)O)n2)c1 | 

SMILES | EC50 [1] [nM] | EC50 [2] [nM] | EC50 [3] [nM] | also measured
CCOc1csc(-c2ccc(OCCCOc3ccc4c(c3)CC[C@H]4CC(=O)O)nc2)n1 | 807 | 411 | 3 | 
CCc1ccc(-c2ncc(CC)c(N(C)CCCOc3ccc4c(c3)CC[C@H]4CC(=O)O)n2)cc1 | 120 | 950 | 2 | 
CC(=O)c1sc(-c2ccc(OCCCOc3ccc4c(c3)CC[C@H]4CC(=O)O)nc2)nc1C | 1390 | 35 | 9 | Activity (Mus musculus [8]): Active; Activity (Mus musculus [9]): -32%; AUC (Rattus norvegicus [10]): 26 µM·h; Activity (Mus musculus [11]): 22%; Activity (Rattus norvegicus [12]): Active; IC50 [5]: 56 nM; half-life [13]: 5 h; Cmax [14]: 2800 nM; ED50 (Mus musculus [15]): 6.7 mg/kg; IC50 [6]: > 6000 nM; bioavailability [16]: 48%; IC50 [7]: 1390 nM
Cc1cnc(-c2ccc(C(C)C)cc2)nc1N(C)CCCOc1ccc2c(c1)CC[C@H]2CC(=O)O | 990 | 29 | 34 | IC50 [4]: 2530 nM; IC50 [5]: 49 nM; IC50 [6]: 237 nM; IC50 [7]: 610 nM
